Results filed as inconclusive are left out.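 Rule for the calls, unless noted: active = inhibition over a set limit, the all-compound mean plus 3 SD, in both replicate runs; inconclusive = over that limit in just one replicate run; inactive = at or under that limit in both runs.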
Columns and labels:
[1] = S. cerevisiae growth inhibition in permissive medium (OD615), pilot counter-assay for S. cerevisiae lifespan shortening project, permissive growth control (AID 705;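 active = growth inhibition above 25% in both replicates, a cutoff set 3 SD above the mean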); conditions: OD615, 24 h, at 10 µM, active compounds read high
Procedure, shortened: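 System: Engineered DeaD yeast | Buffer or medium: SC raffinose/galactose permissive medium | Incubation: Cells pre-grown 4 h, then 24 h compound exposure, 30 °C humidified | Measured by: Absorbance (optical density) at 615 nm | Read-out: Reduction in yeast growth (OD615)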

[2] = S. cerevisiae growth inhibition in restrictive medium, OD615, pilot screen, restrictive growth control, yeast lifespan reduction project (AID 706;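 active = growth inhibition above a set limit, 3 SD over mean compound inhibition, in both replicates, cut at about 43% in these data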;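 note: modified DeaD lifespan yeast strain shifted to restrictive glucose medium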); conditions: OD615, 48 h, at 10 µM, active compounds read high
Procedure, shortened: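 Material: modified S. cerevisiae; Medium: glucose-based CSMM-D restrictive medium; Compound dosing: one concentration, 10 µM final, 0.25% DMSO; Incubation: 48 h compound exposure at 30 °C; Measured by: OD615.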

[3] = doxorubicin toxicity protection in MRP-1 cells – H69AR cells, CellTiter-Glo, duplicate, MRP-1 activator project, pilot screen (AID 807;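 active = viability increase at or above a cutoff of the median across tested compounds plus 3 SD, cut at about 8.5% in these data, passing the limit was not always enough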;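 note: compound pretreatment 18-22 h then 72 h combined with doxorubicin; 0% = doxorubicin alone and 100% = vehicle without doxorubicin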); conditions: H69AR viability with doxorubicin, CellTiter-Glo luminescence; at 10 µM; active compounds read high
[4] = viability of HCT116 without oncogenic beta-catenin – human colon tumor cells, pilot screen (AID 823;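 active = cell viability at or below a set limit in both duplicate runs, the limit being the all-compound median minus 4 SD, cut at about 23% in these data, passing the limit was not always enough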;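 note: 0% = wells killed by 20 µM Hyamine and 100% = untreated DMSO cell wells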); conditions: HCT116 beta-catenin knockout viability, CellTiter-Glo, 60 h; at 10 µM; active compounds read low
[5] = viability of PTEN-null HCT116 cells – cell-based, HCT116 clonal line, CellTiter-Glo, pilot screen (AID 824;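 active = viability at or below 27.92% in each of two runs, the all-compound median minus 4 SD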;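 note: 0% = 20 µM Hyamine control and 100% = vehicle cell control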); conditions: HCT116 PTEN-deleted viability, 60 h, at 10 µM, active compounds read low
[6] = RAM pathway blockade in budding yeast – dse1pr::URA3 reporter, 5-FOA selection, pilot screen (AID 869);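 note: 0% = DMSO wells with no growth and 100% = 10 µM 1-NA-PP1 with full growth; RAM network block rescues cells from 5-FOA so hits raise OD615 growth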; conditions: S. cerevisiae dse1pr::URA3 5-FOA growth, OD615, 2 d; at 10 µM; active compounds read high; strain carries analog-sensitive mutant Cbk1 kinase
[7] = RAM signaling pathway blockade in yeast – S. cerevisiae, Pdr1DBD-CYC8 efflux-inhibited sensitized strain, primary screen (AID 1298;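 active = RAM network inhibition above 8.4% in each of two replicates, 3 SD over the compound average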;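 note: 0% = DMSO untreated cells without growth and 100% = 10 µM 1-NA-PP1 full growth; higher means more yeast growth rescued from 5-FOA killing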); conditions: S. cerevisiae cbk1-as DSE1-URA3 strain, 5-FOA growth OD615, 2 d; at 50 µM; active compounds read high

COc1ccc(OC)c(NC(=O)c2ccc(CN3CCOCC3)cc2)c1
inactive: growth inhibition [1] 9.65% | growth inhibition [2] 0.145% | viability increase [3] 0.88% | viability [4] 104% | viability [5] 111% | inhibition [6] 1.52% | RAM network inhibition [7] 4.85%

CN1CCN(Cc2c(O)ccc3c(=O)c(Oc4ccccc4Cl)c(C(F)(F)F)oc23)CC1
inactive: growth inhibition [1] -4.67% | growth inhibition [2] 12.6% | viability increase [3] -0.67% | viability [4] 98% | viability [5] 96.7% | inhibition [6] 0.13% | RAM network inhibition [7] 1.25%

CC12CN3CC(C)(CN(C1)C3c1ccc(Br)cc1)C2=O (configuration not stated)
inactive: growth inhibition [1] -1.9% | growth inhibition [2] 3.54% | viability increase [3] -2.12% | viability [4] 95.2% | viability [5] 96.9% | inhibition [6] 0.265% | RAM network inhibition [7] 0.82%

CC(C)N(Cc1ccccc1)C(=O)c1cnc2n(c1=O)CCS2
inactive: growth inhibition [1] -1.66% | growth inhibition [2] -28.5% | viability increase [3] -2.84% | viability [4] 105% | viability [5] 98.1% | inhibition [6] 1.28% | RAM network inhibition [7] 1.59%

O=C1Nc2ccccc2C(O)(C(=O)N2CCCCC2)N1c1ccccc1 (configuration not stated)
inactive: growth inhibition [1] -10.5% | growth inhibition [2] -20.2% | viability increase [3] -1.87% | viability [4] 98.9% | viability [5] 92.2% | inhibition [6] 2.2% | RAM network inhibition [7] 7.2%

CCCCCCN1C(=O)C(O)=C(C(C)=O)C1c1ccc(Cl)cc1 (configuration not stated)
inactive: growth inhibition [1] -6.47% | growth inhibition [2] 7.25% | viability increase [3] 0.3% | viability [4] 106% | viability [5] 100% | inhibition [6] -0.245% | RAM network inhibition [7] 8.31%

CCCC(=O)Nc1nc2c(OC)ccc(OC)c2s1
inactive: growth inhibition [1] -7.39% | growth inhibition [2] -5.13% | viability increase [3] -3.01% | viability [4] 93.5% | viability [5] 90.3% | inhibition [6] 2.33% | RAM network inhibition [7] 3.64%

Nc1c(C(=O)NCc2cccnc2)sc(=S)n1-c1ccccc1
inactive: growth inhibition [1] 11.3% | growth inhibition [2] 25.7% | viability increase [3] -1.61% | viability [4] 90.3% | viability [5] 83.6% | inhibition [6] 2.5% | RAM network inhibition [7] 2.58%

Cc1ccc(-n2ncc3c(=O)[nH]c(SCC(=O)N4CCCCC4)nc32)cc1
inactive: growth inhibition [1] -4.04% | growth inhibition [2] 2.2% | viability increase [3] -4.87% | viability [4] 94.6% | viability [5] 92.1% | inhibition [6] 1.27% | RAM network inhibition [7] 0.05%

COc1ccc(-c2nc(CSCC(=O)N3CCN(C(=O)c4ccco4)CC3)c(C)o2)cc1OC
inactive: growth inhibition [1] -1.3% | growth inhibition [2] 0.055% | viability increase [3] -1.9% | viability [4] 106% | viability [5] 103% | inhibition [6] -0.54% | RAM network inhibition [7] 5.11%

CCN(CC)CCNC(=O)Cn1nc(Cc2cccnc2)c2ccccc2c1=O
inactive: growth inhibition [1] -3.85% | growth inhibition [2] -2.59% | viability increase [3] -0.86% | viability [4] 95.7% | viability [5] 97.7% | inhibition [6] -0.35% | RAM network inhibition [7] 1.23%

Cc1nn(Cc2ccccc2)c(N)c1C#N
inactive: growth inhibition [1] -2.69% | growth inhibition [2] 1.22% | viability increase [3] 0.68% | viability [4] 107% | viability [5] 98.3% | inhibition [6] 1.58% | RAM network inhibition [7] 5.62%

Clc1ccccc1C1CC(c2ccccc2)Nc2ncnn21 (configuration not stated)
inactive: growth inhibition [1] -10.9% | growth inhibition [2] -11.2% | viability increase [3] -1.24% | viability [4] 83.9% | viability [5] 81.2% | inhibition [6] 2.05% | RAM network inhibition [7] -0.69%

COCCNC(=O)Cn1cnc2c1c(=O)n(C)c(=O)n2C
inactive: growth inhibition [1] -16.3% | growth inhibition [2] -12.6% | viability increase [3] -0.95% | viability [4] 97.6% | viability [5] 98.3% | inhibition [6] 1.23% | RAM network inhibition [7] 3.4%

CC12CCC(C(=O)Nc3ccccc3N3CCOCC3)(CC1=O)C2(C)C (configuration not stated)
inactive: growth inhibition [1] -9.71% | growth inhibition [2] -14.9% | viability increase [3] -2.5% | viability [4] 90.3% | viability [5] 94.8% | inhibition [6] 0.715% | RAM network inhibition [7] 6.03%

O=C1CCCN1CC(CN1CCOCC1)Sc1nc2ccccc2c(=O)n1-c1ccccc1 (configuration not stated)
inactive: growth inhibition [1] -2.25% | growth inhibition [2] -6.07% | viability increase [3] -6.36% | viability [4] 92.1% | viability [5] 97.3% | inhibition [6] 1.88% | RAM network inhibition [7] 1.94%

O=C(Nc1nc2ccccc2n1CCN1CCCC1)c1ccc(Cl)cc1
inactive: growth inhibition [1] -9.21% | growth inhibition [2] -13.3% | viability increase [3] -7.07% | viability [4] 59.9% | viability [5] 65.7% | inhibition [6] -0.07% | RAM network inhibition [7] 4.6%

CCN(CC)CCN1C(=O)c2ccccc2NC1c1cccc(F)c1 (configuration not stated)
inactive: growth inhibition [1] -8.46% | growth inhibition [2] 1.83% | viability increase [3] -2.21% | viability [4] 84.4% | viability [5] 91.4% | inhibition [6] 0.75% | RAM network inhibition [7] 8.87%

O=C(O)c1ccc(N2CCCCCC2)c(N2C(=O)c3ccccc3C2=O)c1
inactive: growth inhibition [1] -18% | growth inhibition [2] 4.7% | viability increase [3] -0.78% | viability [4] 108% | viability [5] 98.2% | inhibition [6] 0.945% | RAM network inhibition [7] 3.42%

Cc1cc(Nc2ccc(F)cc2)n2nc(C)nc2n1
inactive: growth inhibition [1] -2.01% | growth inhibition [2] 4.12% | viability increase [3] -0.76% | viability [4] 100% | viability [5] 97.2% | inhibition [6] -0.875% | RAM network inhibition [7] 0.55%

COC(=O)c1ccccc1NC(=O)Cn1cc2c(n1)CCC(C)C2 (configuration not stated)
inactive: growth inhibition [1] 0.34% | growth inhibition [2] -0.81% | viability increase [3] -0.23% | viability [4] 92.9% | viability [5] 87.9% | inhibition [6] 1.79% | RAM network inhibition [7] 3.66%

CCOc1cccc(OCCOCCN(C)Cc2ccccc2)c1
inactive: growth inhibition [1] 2.5% | growth inhibition [2] -3.23% | viability increase [3] -4.15% | viability [4] 75.3% | viability [5] 78.9% | inhibition [6] 0.55% | RAM network inhibition [7] 0.2%

CCc1nnc(NC(=O)CCC(=O)O)s1
inactive: growth inhibition [1] -7.04% | growth inhibition [2] -5.46% | viability increase [3] 0.56% | viability [4] 98.3% | viability [5] 96.3% | inhibition [6] 0.815% | RAM network inhibition [7] 2.03%

CCOC(=O)c1[nH]c(C)c(C(=O)Nc2ccc(C)c(C)c2)c1C
inactive: growth inhibition [1] -12.6% | growth inhibition [2] -10.7% | viability increase [3] -4.91% | viability [4] 64.1% | viability [5] 45.9% | inhibition [6] 1.46% | RAM network inhibition [7] 1.84%

COc1ccc(OC)c(NC(=O)C2CCCN2C(=O)C2CCC(C)CC2)c1 (configuration not stated)
inactive: growth inhibition [1] -14.1% | growth inhibition [2] 6.52% | viability increase [3] -5.02% | viability [4] 88.5% | viability [5] 91.6% | inhibition [6] 0.895% | RAM network inhibition [7] -0.32%

Fc1ccc(Nc2nc(N3CCOCC3)c3ccccc3n2)cc1
inactive: growth inhibition [1] -3.31% | growth inhibition [2] -13.7% | viability increase [3] -3.18% | viability [4] 93.5% | viability [5] 93.4% | inhibition [6] 0.45% | RAM network inhibition [7] 2.64%

c1ccc(CSc2nnc(-c3ccncc3)o2)cc1
inactive: growth inhibition [1] -3.77% | growth inhibition [2] 9.8% | viability increase [3] -2.83% | viability [4] 109% | viability [5] 96.3% | inhibition [6] 0.73% | RAM network inhibition [7] 1.96%

COCCN1C(=O)c2oc3ccccc3c(=O)c2C1c1ccc(C(=O)OC)cc1 (configuration not stated)
inactive: growth inhibition [1] -1.7% | growth inhibition [2] 5.81% | viability increase [3] -1.14% | viability [4] 94.3% | viability [5] 89.1% | inhibition [6] 0.775% | RAM network inhibition [7] 2.37%

Cn1nnnc1SCC(=O)c1ccco1
inactive: growth inhibition [1] -7.91% | growth inhibition [2] -1% | viability increase [3] -3.23% | viability [4] 103% | viability [5] 105% | inhibition [6] 1.83% | RAM network inhibition [7] -0.17%

CCC1(C)OC(=O)N2CCc3c(C)[nH]c4c(C)ccc(c34)C21C (configuration not stated)
inactive: growth inhibition [1] -14.7% | growth inhibition [2] -17.8% | viability increase [3] -1.6% | viability [4] 95.9% | viability [5] 91.3% | inhibition [6] 2.15% | RAM network inhibition [7] 1.06%

O=C(CSc1nnc(-c2cccs2)o1)N1CCCCC1
inactive: growth inhibition [1] -2.25% | growth inhibition [2] 11.9% | viability increase [3] 2.11% | viability [4] 104% | viability [5] 115% | inhibition [6] 1.31% | RAM network inhibition [7] 1.38%

CCOC(=O)CCc1c(C)c2c(C)nn(-c3ccccc3)c2[nH]c1=O
inactive: growth inhibition [1] -2.26% | growth inhibition [2] -0.33% | viability increase [3] -1.19% | viability [4] 99% | viability [5] 95.9% | inhibition [6] 1.65% | RAM network inhibition [7] 1.84%

CCS(=O)(=O)Nc1ccc(-c2ccc(NS(=O)(=O)CC)c(OC)c2)cc1OC
inactive: growth inhibition [1] -3.19% | growth inhibition [2] -1.95% | viability increase [3] -3.7% | viability [4] 103% | viability [5] 101% | inhibition [6] 2.69% | RAM network inhibition [7] 6.39%

Cc1cc(NC(=O)c2cc(C3CC3)on2)n(-c2ccccc2)n1
inactive: growth inhibition [1] -16.2% | growth inhibition [2] -17.8% | viability increase [3] -0.45% | viability [4] 101% | viability [5] 99.6% | inhibition [6] 0.355% | RAM network inhibition [7] 8.58%

CCCSc1nnc2c(n1)OC(c1cccn1C)N(C(C)=O)c1ccccc1-2 (configuration not stated)
inactive: growth inhibition [1] -1.32% | growth inhibition [2] -5.99% | viability increase [3] -2.06% | viability [4] 97.7% | viability [5] 104% | inhibition [6] 0.505% | RAM network inhibition [7] 3.57%

Cc1cc(C)n(S(=O)(=O)c2cccc(Cl)c2Cl)n1
inactive: growth inhibition [1] -2.69% | growth inhibition [2] -0.205% | viability increase [3] -1.97% | viability [4] 96.8% | viability [5] 93.6% | inhibition [6] 0.73% | RAM network inhibition [7] 2.28%

Reference: PubChem BioAssay
